Compounds with a hit are over-represented: about 2.2% of the library has one in this group of screens.
TRAIL sens C8 – viability loss with TRAIL in NB7+C8 cells, primary screen, TRAIL sensitizer project, cell-based, ATPlite luminescence; AID 624354, 2012; actives 1% (n = 360,000); inhibition (viability loss, TRAIL sensitization), % at 10 µM;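 active means compounds causing at least 50% loss of cell viability in the single-dose screen, relative to plate controls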
FLuc act counter – FLuc activators, initial screening, artefact control for FLuc-dependent activation tests, biochemical, ATPlite luminescence; Luciferin 4-monooxygenase (Photinus pyralis), P08659; ATPlite luciferase biochemical, 10 min; 0 = ATP-free wells, 1 = DMSO control; activation factor at 10 µM; 200,000 tested, under 10 active;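 active means luciferase activation factor, scaled between plate controls, of at least 2 with compound at 10 µM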
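Assay system: Luciferase/luciferin reagent mix; Medium: PBS as buffer for the ATP substrate; Dosing: test compounds dosed from 2 mM stocks in 100% DMSO; Times: 10 min, room temperature; Signal: luminescence from luciferase reaction; Read-out: luciferase activation; Controls: No-ATP low control, compound-free enzyme-plus-ATP high control.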
FLuc inhib CS – firefly luciferase enzyme inhibitors, primary screen, artefact control for luciferase-based inhibitor screens, biochemical, luminescence, ATPLite; 10 min; inhibition, % at 10 µM; actives 1.5% (n = 200,000);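 active means inhibition above about 50% when tested at 10 µM, limit read from the data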
PPC-1+TRAIL kill – compounds killing PPC-1 cancer cells with TRAIL present, primary screen, TRAIL potentiator project, ATPLite luminescence, uHTS; actives 0.41% (n = 220,000); cell killing (% activity), % at 4 µM or 5 µM; PPC-1 cells + TRAIL, ATPLite viability luminescence;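 active means cell killing above 50% in the first pass at 4 µM, then a duplicate retest at 5 µM averaging 50% or more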
Wee1 stabilizer – Wee1 degradation inhibitors, primary screen, cell-based, HeLa, Wee1K328M-luciferase, luminescence. AID 1321, 2008. HeLa Luc-Wee1K328M stability; 100% = proteasome inhibitor MG132 effect. actives 1.2% (n = 220,000). reporter increase, % at 5 µM. Wee1-like protein kinase (Homo sapiens), P30291;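 active means activation above the mean of all tested compounds plus 3 SD, set per screening run, cut at about 8.8% in these data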;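 further: cells exposed to compound for 20 h before luminescence read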
PKD1 inh – inhibitors of human PKD1 kinase, biochemical, fluorescence polarization | Serine/threonine-protein kinase D1 (Homo sapiens), Q15139 | PKD1 kinase fluorescence polarization assay | inhibition, % (test concentration not listed) | actives 0.056% (n = 200,000); in the data active means inhibition above about 50%
Target sequence (Q15139 whole entry, looked up): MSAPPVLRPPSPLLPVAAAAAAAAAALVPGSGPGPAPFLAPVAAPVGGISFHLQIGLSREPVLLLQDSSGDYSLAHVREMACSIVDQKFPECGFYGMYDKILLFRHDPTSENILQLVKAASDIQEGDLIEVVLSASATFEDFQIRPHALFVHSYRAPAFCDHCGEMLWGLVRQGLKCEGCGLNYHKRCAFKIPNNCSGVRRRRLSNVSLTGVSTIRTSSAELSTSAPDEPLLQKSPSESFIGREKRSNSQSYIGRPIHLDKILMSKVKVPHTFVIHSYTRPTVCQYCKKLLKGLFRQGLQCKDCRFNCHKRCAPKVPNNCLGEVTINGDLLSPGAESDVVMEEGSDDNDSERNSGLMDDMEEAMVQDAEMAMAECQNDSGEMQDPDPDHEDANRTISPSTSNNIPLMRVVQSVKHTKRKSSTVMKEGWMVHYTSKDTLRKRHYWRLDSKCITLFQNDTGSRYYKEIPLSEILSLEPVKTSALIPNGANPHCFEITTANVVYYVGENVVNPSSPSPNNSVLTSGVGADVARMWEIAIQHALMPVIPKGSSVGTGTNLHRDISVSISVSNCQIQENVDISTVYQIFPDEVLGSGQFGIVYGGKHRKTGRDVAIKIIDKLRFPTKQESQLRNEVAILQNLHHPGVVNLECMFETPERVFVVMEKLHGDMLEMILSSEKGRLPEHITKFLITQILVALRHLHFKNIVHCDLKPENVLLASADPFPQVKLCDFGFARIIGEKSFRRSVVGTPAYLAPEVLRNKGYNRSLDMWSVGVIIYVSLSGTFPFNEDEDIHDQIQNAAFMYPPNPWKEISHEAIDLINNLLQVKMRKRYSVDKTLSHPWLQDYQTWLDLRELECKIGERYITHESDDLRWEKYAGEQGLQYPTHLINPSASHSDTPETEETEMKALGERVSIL
Wee1 degr conf – Wee1 degradation inhibitors, confirmation, cell-based, HeLa, Wee1K328M-luciferase, luminescence, triplicate; shares compounds with Wee1 stabilizer; HeLa Luc-Wee1K328M degradation; vehicle 0%, proteasome-blocked wells 100%; activation, % at 5 µM; actives 4% (n = 1,100); AID 1410, 2008; in the data active means activation above about 8.9%
Hits are given with their value; . = inactive; / = not tested or not shown.

SMILES	TRAIL sens C8	FLuc act counter	FLuc inhib CS	PPC-1+TRAIL kill	Wee1 stabilizer	PKD1 inh	Wee1 degr conf
C/C(=N\NC(=O)c1nn(C)cc1Br)c1ccncc1	.	.	.	.	.	.	/
NC(N)=NS(=O)(=O)c1ccc(N)cc1	.	.	.	.	11	.	.
O=C(N/N=C/c1cc(Br)c(O)c(Br)c1)c1cccc(C(F)(F)F)c1	.	.	.	.	12	.	.
CC(Sc1ncn[nH]1)C(=O)c1c(N)n(C)c(=O)n(C)c1=O (stereo not given)	.	/	/	/	/	/	/
O=C(Nc1ccc2c(c1)OCCO2)c1cc(F)c(F)cc1Cl	.	/	/	/	/	/	/
Cc1ccc(NC(=O)Cc2ccc(Cl)cc2)cc1S(=O)(=O)N1CCCCCC1	.	/	/	/	/	/	/
CCC(=O)Nc1ccc(-c2nc3ccccc3c(=O)o2)cc1	.	.	74	.	13	.	.
Cc1cc(C)nc(NC(=O)c2ccc(Cl)cc2)n1	.	.	.	.	17	.	.
Cc1cc(C(=O)N/N=C/c2c(C)nn(-c3ccccc3)c2C)n[nH]1	.	/	/	.	.	/	/
CC1(C)C(=O)NCCN1C(=O)CCCC(=O)O	.	.	.	.	12	.	.
Brc1cc2c(cc1Br)OCCOCCOCCOCCO2	.	.	.	.	19	.	.
Clc1ccc(Cn2ncc3c(N4CCCC4)ncnc32)cc1	.	.	.	.	16	.	.
CCCCc1ncc(CN2CCN(Cc3ccc(C)cc3)C(CCO)C2)[nH]1 (stereo not given)	.	.	.	.	.	.	/
COc1cc(OC)cc(C(=O)NCc2ccc3c(c2)OCO3)c1	.	/	/	/	/	/	/
CN(c1ccccc1)c1cc(Br)nc(Br)c1	.	/	/	/	/	/	/
Cc1c(NC(=S)NC(C)(C)C)c(=O)n(-c2ccccc2)n1C	.	.	.	.	14	.	.
COc1ccccc1N1CCN(CC(O)COc2ccc3c(C)cc(=O)oc3c2)CC1 (stereo not given)	.	.	.	.	17	.	.
C=CCn1c(SCC(=O)Nc2cc(NC(C)=O)ccc2OC)nnc1-c1ccccn1	.	.	.	.	12	.	.
COc1ccc(NC(=O)c2nn(C34CC5CC(CC(C5)C3)C4)cc2[N+](=O)[O-])cc1	.	.	.	.	11	.	.
CCCc1ccccc1OCCNS(=O)(=O)c1cc2c(cc1C)OCC(=O)N2	.	/	/	/	/	/	/
CC(=O)N1N=C(c2ccc(C)o2)CC1c1ccc(Br)cc1 (stereo not given)	.	.	.	.	.	.	/
CCOC(=O)Cn1nc(C)cc1NC(=O)c1cccnc1	.	.	.	.	.	.	/
Cc1c(NC(=O)c2ccc(-c3cccc([N+](=O)[O-])c3)o2)c(=O)n(-c2ccccc2)n1C	.	.	.	/	.	.	/
Cc1nc2ccc(N=NC3=C(O)CC(C)(C)CC3=O)cc2s1	.	.	.	.	.	.	/
Cc1cccc(-n2c(SCC(=O)O)nc3sc4c(c3c2=O)CCC4)c1	.	/	/	.	13	/	.
SMILES	TRAIL sens C8	FLuc act counter	FLuc inhib CS	PPC-1+TRAIL kill	Wee1 stabilizer	PKD1 inh	Wee1 degr conf
Cn1c(CNc2ccc(Cl)cc2)nc2ccccc21	.	.	.	.	13	.	.
O=C(NCC1CCCO1)C1CCN(C2CCN(C3CCCCCC3)CC2)CC1 (stereo not given)	.	.	.	.	.	.	/
Cc1ccc(C(=O)NCC(=O)OCC(=O)Nc2cc(S(=O)(=O)N3CCOCC3)ccc2C)cc1	.	/	/	/	/	/	/
CCC(NC(=O)CNC(=O)c1ccc2c(c1)OCO2)c1ccc(Br)cc1 (stereo not given)	.	/	/	/	/	/	/
COc1ccc(C(=O)COC(=O)c2c(-c3ccccc3)noc2C)c(OC)c1	.	/	/	/	/	/	/
Cc1nn2cc(-c3ccc(Cl)cc3)nc2s1	.	.	.	.	14	.	.
O=C(CCC(=O)N1CCN(S(=O)(=O)c2ccc(Cl)cc2)CC1)Nc1cccc(Br)c1	.	.	.	.	.	.	/
N#CCOc1ccccc1/C=C/c1nc2ccccc2c(=O)[nH]1	.	/	/	/	/	/	/
CCC(=O)Nc1sc(C(=O)Nc2ccccc2F)c(C)c1C(=O)OC	.	.	.	/	.	.	/
O=C(Nc1cc(S(=O)(=O)N2CCCC2)ccc1OCC(F)(F)F)c1ccccc1F	.	.	.	.	13	.	.
COc1ccc(NC(=O)/C(Cl)=C(/Cl)S(=O)Cc2ccccc2)cn1 (stereo not given)	96	.	.	.	17	.	25
O=C(Cn1nc(-c2ccccc2Cl)ccc1=O)Nc1ccccc1-c1ccccc1	.	.	.	/	25	.	.
Cc1cc(C)nc(N2CCCC(C(=O)Nc3nc4ccc(S(C)(=O)=O)cc4s3)C2)n1 (stereo not given)	.	.	.	.	11	.	.
CCN1c2ccccc2-c2nc3ccccc3n2C1c1ccncc1 (stereo not given)	.	.	.	.	16	.	.
NCCOc1ccccc1OCCN	.	.	.	.	12	.	.
O=C(CSc1nc2nn(-c3ccccc3)c(=O)c-2c2n1CCCCC2)NCCCc1ccccc1	.	.	.	.	18	.	.
COc1ccccc1C1SCCN1S(C)(=O)=O (stereo not given)	.	.	.	.	21	.	.
CCCCN1C(=O)C(O)(CC(=O)c2c(C)n[nH]c2C)c2cc(Br)ccc21 (stereo not given)	.	.	.	.	.	.	/
COc1ccc(C2CC(c3ccc(C)o3)=NN2C(C)=O)cc1 (stereo not given)	.	.	.	.	12	.	.
COc1ccc2c(c1)c(CC(=O)Nc1cc(C)ccc1C)c(C)n2C(=O)c1ccc(Cl)cc1	.	.	.	.	14	.	.
Cc1cc(C(=O)N2CCC(C)(C(=O)NS(=O)(=O)C3CC3)C2)n(C(C)(C)C)n1 (stereo not given)	.	/	/	/	/	/	/
Cc1nc2ccccn2c1-c1csc(Nc2cccc(O)c2)n1	.	.	.	/	13	.	11
CCNc1ccc2noc3c2c1C(=O)c1ccccc1-3	.	.	.	.	.	.	/
Cc1nc2sc(C(c3cccs3)N3CCN(C(=O)c4ccco4)CC3)c(O)n2n1 (stereo not given)	.	.	.	.	.	.	/
Nc1nnc(-c2ccc(Cl)cc2)s1	.	.	.	.	11	.	.

Screening results: PubChem, several laboratories
